Values after ≈ are worked out from the molar mass of the structure shown.
How the values were obtained:
Staphylococcus aureus [1] = experiment: Antibacterial activity against Staphylococcus aureus ATCC 25923 after 18 hrs by broth microdilution method; assay type: functional; conditions: ATCC 25923, 18 h
In short: (§1)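 MIC by broth microdilution per ISO 20776-1:2006 and CLSI M07-A8. Inoculum 10^6 cfu/ml in Mueller-Hinton broth with compound serially diluted, final concentrations 2 to 128 ug/ml, duplicate rows, no-drug growth control. Incubation 18 h at 37 °C. MIC taken as lowest concentration giving complete inhibition of visible growth. Each compound tested at least twice.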

[2] = tested on: Staphylococcus epidermidis; experiment: Antibacterial activity against Staphylococcus epidermidis CIP 81.55 after 18 hrs by broth microdilution method; assay type: functional; conditions: CIP 81.55, 18 h; in short: as §1
[3] = tested on: Staphylococcus epidermidis; experiment: Antibacterial activity against Staphylococcus epidermidis ATCC 12228 after 18 hrs by broth microdilution method; assay type: functional; conditions: ATCC 12228, 18 h; in short: as §1
MRC5 = experiment: Cytotoxicity against human MRC5 cells at 1 uM; assay type: cell-based; conditions: mrc5, 1 µM
HCT-116 = experiment: Cytotoxicity against human HCT116 cells at 1 uM; assay type: cell-based; conditions: hct-116, 1 µM
Staphylococcus aureus [4] = experiment: Antibacterial activity against Staphylococcus aureus CIP 65.6 after 18 hrs by broth microdilution method; assay type: functional; conditions: CIP 65.6, 18 h; in short: as §1
Staphylococcus aureus [5] = experiment: Antibacterial activity against Staphylococcus aureus ATCC 29213 after 18 hrs by broth microdilution method; assay type: functional; conditions: ATCC 29213, 18 h; in short: as §1
Staphylococcus aureus [6] = experiment: Antibacterial activity against methicillin-resistant Staphylococcus aureus CIP 65.25 after 18 hrs by broth microdilution method; assay type: functional; conditions: CIP 65.25, 18 h
In short: (§2)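 Broth microdilution following ISO 20776-1:2006 and CLSI M07-A8, in Mueller-Hinton broth. Inoculum was 10^6 cfu/ml, with compound serial dilutions spanning 2 to 128 ug/ml and a compound-free growth control well. Plates were incubated 18 h at 37 °C. MIC was the lowest concentration giving complete inhibition of visible growth. Each compound was tested at least twice.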

Streptococcus pneumoniae [7] = experiment: Antibacterial activity against Streptococcus pneumoniae ATCC 49619 after 18 hrs by broth microdilution method; assay type: functional; conditions: ATCC 49619, 18 h
In short: (§3)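 MIC by broth microdilution per ISO 20776-1:2006 and CLSI M07-A8. Inoculum 10^6 cfu/ml in Mueller-Hinton broth […]. Compound serially diluted, final 2 to 128 ug/ml, duplicate rows, no-drug growth control. Read after 18 h at 37 °C as lowest concentration fully inhibiting visible growth. At least two experiments.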

Staphylococcus aureus [8] = experiment: Antibacterial activity against Staphylococcus aureus ATCC 9144 after 18 hrs by broth microdilution method; assay type: functional; conditions: ATCC 9144, 18 h; in short: as §1
Streptococcus pneumoniae [9] = experiment: Antibacterial activity against Streptococcus pneumoniae ATCC 6303 after 18 hrs by broth microdilution method; assay type: functional; conditions: ATCC 6303, 18 h; in short: as §3
Staphylococcus aureus [10] = experiment: Antibacterial activity against methicillin-resistant Staphylococcus aureus ATCC 33592 after 18 hrs by broth microdilution method; assay type: functional; conditions: ATCC 33592, 18 h; in short: as §2
Staphylococcus aureus [11] = experiment: Antibacterial activity against Staphylococcus aureus CIP 103428 after 18 hrs by broth microdilution method; assay type: functional; conditions: CIP 103428, 18 h; in short: as §1
KB = experiment: Cytotoxicity against human KB cells at 1 uM; assay type: cell-based
Staphylococcus aureus [12] = experiment: Antibacterial activity against Staphylococcus aureus ATCC 6538 after 18 hrs by broth microdilution method; assay type: functional; conditions: ATCC 6538, 18 h; in short: as §1
[13] = tested on: Staphylococcus epidermidis; experiment: Antibacterial activity against Staphylococcus epidermidis CIP 103627 after 18 hrs by broth microdilution method; assay type: functional; conditions: CIP 103627, 18 h; in short: as §1
Staphylococcus aureus [14] = experiment: Antibacterial activity against vancomycin intermediate Staphylococcus aureus […] after 18 hrs by broth microdilution method; assay type: functional; in short: as §2

Row | Structure (SMILES) | MIC (Staphylococcus aureus [1]) [µg/mL] | MIC [2] [µg/mL] | MIC [3] [µg/mL] | Activity (MRC5) | Activity (HCT-116) | MIC (Staphylococcus aureus [4]) [µg/mL] | MIC (Staphylococcus aureus [5]) [µg/mL] | MIC (Staphylococcus aureus [6]) [µg/mL] | MIC (Streptococcus pneumoniae [7]) [µg/mL] | MIC (Staphylococcus aureus [8]) [µg/mL] | MIC (Streptococcus pneumoniae [9]) [µg/mL] | MIC (Staphylococcus aureus [10]) [µg/mL] | MIC (Staphylococcus aureus [11]) [µg/mL] | Activity (KB) | MIC (Staphylococcus aureus [12]) [µg/mL] | MIC [13] [µg/mL] | MIC (Staphylococcus aureus [14]) [µg/mL]
1 | CC(C)(C)OC(=O)NCC(c1c[nH]c2cc(Cl)ccc12)N(O)Cc1ccccc1 (configuration not stated) | 16 (≈ 38.5 µM) | 16 (≈ 38.5 µM) | 16 (≈ 38.5 µM) | Non-toxic | Non-toxic | 16 (≈ 38.5 µM) | 16 (≈ 38.5 µM) | 16 (≈ 38.5 µM) | > 128 | 16 (≈ 38.5 µM) | > 128 | 16 (≈ 38.5 µM) | 16 (≈ 38.5 µM) | Non-toxic | 16 (≈ 38.5 µM) | 16 (≈ 38.5 µM) | 16 (≈ 38.5 µM)
2 | CC(C)(C)OC(=O)NCC(c1c[nH]c2ccc(I)cc12)N(O)Cc1ccccc1 (configuration not stated) | 8 (≈ 15.8 µM) | 8 (≈ 15.8 µM) | 8 (≈ 15.8 µM) | Non-toxic | Non-toxic | 8 (≈ 15.8 µM) | 8 (≈ 15.8 µM) | 8 (≈ 15.8 µM) | 64 (≈ 126 µM) | 8 (≈ 15.8 µM) | 64 (≈ 126 µM) | 8 (≈ 15.8 µM) | 8 (≈ 15.8 µM) | Non-toxic | 8 (≈ 15.8 µM) | 8 (≈ 15.8 µM) | 8 (≈ 15.8 µM)
3 | CC(C)CC(c1c[nH]c2ccc(F)cc12)N(O)Cc1ccccc1 (configuration not stated) | 64 (≈ 196 µM) | 64 (≈ 196 µM) | 64 (≈ 196 µM) |  |  | 64 (≈ 196 µM) | 64 (≈ 196 µM) | 128 (≈ 392 µM) | 128 (≈ 392 µM) | 64 (≈ 196 µM) | 128 (≈ 392 µM) | 128 (≈ 392 µM) | 64 (≈ 196 µM) |  | 64 (≈ 196 µM) | 64 (≈ 196 µM) | 128 (≈ 392 µM)
4 | CC(C)(C)OC(=O)NCC(c1c[nH]c2cccc(Br)c12)N(O)Cc1ccccc1 (configuration not stated) | > 128 | > 128 | > 128 |  |  | > 128 | > 128 | > 128 | > 128 | > 128 | > 128 | > 128 | > 128 |  | > 128 | > 128 | > 128
5 | CC(c1c[nH]c2ccc(Cl)cc12)N(O)Cc1ccccc1 (configuration not stated) | > 128 | > 128 | > 128 |  |  | > 128 | > 128 | > 128 | > 128 | > 128 | > 128 | > 128 | > 128 |  | > 128 | > 128 | > 128
6 | CC(C)(C)OC(=O)NCC(c1c[nH]c2ccccc12)N(O)Cc1ccccc1 (configuration not stated) | > 128 | > 128 | > 128 |  |  | > 128 | > 128 | > 128 | > 128 | > 128 | > 128 | > 128 | > 128 |  | > 128 | > 128 | > 128
7 | CC(C)CC(c1c[nH]c2ccc(I)cc12)N(O)Cc1ccccc1 (configuration not stated) | > 128 | > 128 | > 128 |  |  | > 128 | > 128 | > 128 | > 128 | > 128 | > 128 | > 128 | > 128 |  | > 128 | > 128 | > 128
8 | CC(C)CC(c1c[nH]c2ccc(Br)cc12)N(O)Cc1ccccc1 (configuration not stated) | > 128 | > 128 | > 128 |  |  | > 128 | > 128 | > 128 | > 128 | > 128 | > 128 | > 128 | > 128 |  | > 128 | > 128 | > 128
9 | CC(c1c[nH]c2ccc(Br)cc12)N(O)Cc1ccccc1 (configuration not stated) | > 128 | > 128 | > 128 |  |  | > 128 | > 128 | > 128 | > 128 | > 128 | > 128 | > 128 | > 128 |  | > 128 | > 128 | > 128
10 | CC(C)(C)OC(=O)NCC(c1c[nH]c2ccc(Cl)cc12)N(O)Cc1ccccc1 (configuration not stated) | 16 (≈ 38.5 µM) | 16 (≈ 38.5 µM) | 16 (≈ 38.5 µM) | Non-toxic | Non-toxic | 16 (≈ 38.5 µM) | 16 (≈ 38.5 µM) | 16 (≈ 38.5 µM) | 64 (≈ 154 µM) | 16 (≈ 38.5 µM) | 64 (≈ 154 µM) | 16 (≈ 38.5 µM) | 16 (≈ 38.5 µM) | Non-toxic | 16 (≈ 38.5 µM) | 16 (≈ 38.5 µM) | 16 (≈ 38.5 µM)
11 | CC(C)(C)OC(=O)NCC(c1c[nH]c2cc(F)ccc12)N(O)Cc1ccccc1 (configuration not stated) | > 128 | > 128 | > 128 |  |  | > 128 | > 128 | > 128 | > 128 | > 128 | > 128 | > 128 | > 128 |  | > 128 | > 128 | > 128
12 | CC(c1c[nH]c2ccc(F)cc12)N(O)Cc1ccccc1 (configuration not stated) | > 128 | > 128 | > 128 |  |  | > 128 | > 128 | > 128 | > 128 | > 128 | > 128 | > 128 | > 128 |  | > 128 | > 128 | > 128

— ChEMBL document CHEMBL1777764, “Synthesis and evaluation of 1-(1H-indol-3-yl)ethanamine derivatives as new antibacterial agents” (Bioorg Med Chem, 2011)
